From PubChem BioAssay
An excerpt weighted towards active compounds, which were near 3.7% of everything screened.
KCNK3 block = human KCNK3 channel inhibition, primary screen | O14649 | CHO-KCNK3 thallium flux, FluxOR fluorescence; hits give low values | B-score at 10 µM | 0.84% of 340,000 active | AID 602410;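 active = B-score under library mean minus 4 SD, starting fluorescence ratio at most library mean plus 5 SD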;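 also: more negative B-score means stronger inhibition of thallium flux through KCNK3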
KCNQ1 pot = potentiators or activators of human KCNQ1 potassium channel | CHO-K1 KCNQ1, thallium flux FluxOR fluorescence; hits give high values | B-score at 10 µM | 0.35% of 310,000 active | AID 2648;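 active = fluorescence ratio B-score, a plate-corrected score, at least three library SD, with initial intensity B-score within 5 SD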
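Assay system: CHO-K1 cells stably expressing KCNQ1; Medium: assay buffer with matched DMSO; Also added: K+/Tl+ depolarizing stimulus; Dosing: single dose; Timing: dye 90 min, compound 20 min, room temperature; Measured by: kinetic FluxOR thallium fluorescence, 10-s 1-Hz baseline, 110-s post-stimulus read; Read-out: peak-minus-minimum fluorescence over initial fluorescence, negative-control normalized, B-scored.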
KCNK9 block = blocks the human KCNK9 two-pore domain potassium channel. Q9NPC2. HEK293 KCNK9, FluxOR thallium flux fluorescence; hits give low values. B-score at 10 µM. 1.2% of 310,000 active. AID 488922;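 active = ratio B-score over 3 SD below the library mean, with starting fluorescence within 5 SD of its mean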;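 also: negative B-score means less thallium flux so channel inhibition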
Target sequence (Q9NPC2 whole entry, looked up, the tested form may be a part): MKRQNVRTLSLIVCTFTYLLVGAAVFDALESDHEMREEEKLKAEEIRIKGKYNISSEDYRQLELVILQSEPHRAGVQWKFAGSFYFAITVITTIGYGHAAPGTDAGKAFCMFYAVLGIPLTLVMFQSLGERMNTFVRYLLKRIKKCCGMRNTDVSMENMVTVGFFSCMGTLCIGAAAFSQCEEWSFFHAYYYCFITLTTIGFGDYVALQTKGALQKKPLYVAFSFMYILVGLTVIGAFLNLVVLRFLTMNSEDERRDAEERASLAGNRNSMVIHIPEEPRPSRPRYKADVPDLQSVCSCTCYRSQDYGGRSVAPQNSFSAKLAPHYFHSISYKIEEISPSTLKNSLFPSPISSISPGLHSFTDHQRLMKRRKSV
hERG rescue = shields human hERG channel from block by proarrhythmic agents | Q12809 | CHO-hERG, FluxOR thallium flux, dofetilide IC70 present | activation (rescue from dofetilide block), less the hit threshold, % at 10 µM | 0.51% of 310,000 active | AID 1511;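 active = activation above the mean of controls blocked by dofetilide plus 5 SD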;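 also: thallium influx through hERG after potassium depolarization seen as dye fluorescence rise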
Kir21 block = Kir2.1 (mouse) channel inhibition; HEK293-Kir2.1, FluxOR thallium flux fluorescence; hits give low values; B-score at 10 µM; 0.85% of 310,000 active; AID 1672;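 active = fluorescence ratio B-score at or below minus 3 SD of library scores, with starting-brightness B-score within 2 SD, cut at about -4.2 in these data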;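 also: channel flux triggered by added potassium and thallium sulfate stimulus; B-score of peak minus minimum fluorescence over baseline after thallium stimulus; more negative B-score means stronger Kir2.1 block with less thallium influx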
KCNQ1 inh = inhibitors of human KCNQ1 potassium channel; P51787; CHO-K1 KCNQ1, FluxOR thallium flux fluorescence; hits give high values; B-score at 10 µM; 1.3% of 310,000 active; AID 2642;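 active = compounds whose thallium flux B-score, printed positive for inhibition, exceeds three library SD while starting fluorescence stays within three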;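 also: channel opened by potassium depolarization with thallium stimulus after 20 min compound exposure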
KCNQ1 block val = confirmation of human KCNQ1 potassium channel inhibitors | 93% of 1,600 active | KCNQ1 cell line, FluxOR thallium flux fluorescence | shares compounds with KCNQ1 inh | inhibition, % at 10 µM;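 active = primary screen active, with duplicate mean exceeding buffer control mean plus 3 SD of buffer wells, cut at about 28% in these data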
CHO KCNQ1 ctr = KCNQ1 inhibitor counter-screen hit in parental CHO cells | shares compounds with KCNQ1 inh | parental CHO-K1, FluxOR thallium flux fluorescence ratio; hits give low values; zero means no signal rise above baseline | fluorescence ratio (Tl flux) at 10 µM | 21% of 1,600 active | AID 588366;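 active = mean of duplicate thallium-flux fluorescence ratios in parental host cells more than 5 SD below the buffer control mean, cut at about 0.38 in these data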;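 also: ratio is peak minus minimum fluorescence divided by baseline fluorescence; actives read low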
KCNQ1 ephys val = blocks human KCNQ1 current in automated patch clamp. shares compounds with KCNQ1 inh. KCNQ1-CHO cells. calls only at 10 µM. 20% of 490 active. AID 624120;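 active = KCNQ1 current drop exceeding 3 SD of negative control wells, seen in both duplicate runs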;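 also: steady state current during a 2 s step from -80 to +40 mV; negative values mean current inhibition and positive values mean potentiation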
KCNQ2 inh = KCNQ1 inhibitor that also blocks rat KCNQ2 channel | shares compounds with KCNQ1 inh | KCNQ2 cells, FluxOR thallium flux fluorescence | inhibition, % at 10 µM | 71% of 1,600 active;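 active = mean percent inhibition of the KCNQ2 thallium signal more than 5 SD above the buffer-only control wells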;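 also: KCNQ2 expressed in CHO cells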
KCNQ1 KCNE1 spec = selectivity of KCNQ1 inhibitors: inhibition of human KCNQ1/KCNE1 channel; 77% of 1,600 active; KCNQ1/KCNE1 cells, FluxOR thallium flux fluorescence; inhibition, % at 10 µM; shares compounds with KCNQ1 inh;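 active = mean percent inhibition of duplicate wells above the buffer-only control mean plus 3 SD of those controls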
A number is an active result.

For CC12CC3(C)CC(C)(C1)CC(C(=O)NC(=S)N1CCOCC1)(C2)C3 the results were KCNK3 block inactive, KCNQ1 pot inactive, KCNK9 block inactive, hERG rescue inactive, Kir21 block inactive, KCNQ1 inh 8, KCNQ1 block val 53, CHO KCNQ1 ctr inactive, KCNQ2 inh inactive and KCNQ1 KCNE1 spec 44%.
CC1CCCN(C(=O)C2CCN(S(=O)(=O)c3ccc4c(c3)CC(C)N4C(=O)C3CC3)CC2)C1 (configuration not stated) was read as KCNK3 block inactive, KCNQ1 pot inactive, KCNK9 block inactive, hERG rescue inactive, Kir21 block inactive and KCNQ1 inh inactive.
Nc1ccccc1SSc1ccccc1N was read as KCNK3 block inactive, KCNQ1 pot inactive, KCNK9 block inactive, hERG rescue inactive, Kir21 block inactive and KCNQ1 inh inactive.
Screening CCSc1nnc(NC(=O)C(NC(=O)c2ccc(Cl)cc2)C(C)C)s1 (configuration not stated) returned KCNK3 block inactive, KCNQ1 pot inactive, KCNK9 block inactive, hERG rescue inactive, Kir21 block inactive and KCNQ1 inh inactive.
For O=C(c1ccccc1)c1sc(N2CCCCCC2)nc1-c1ccccc1 the results were KCNK3 block inactive, KCNQ1 pot inactive, KCNK9 block inactive, hERG rescue inactive, Kir21 block inactive, KCNQ1 inh 7, KCNQ1 block val 124, CHO KCNQ1 ctr inactive, KCNQ1 ephys val inactive, KCNQ2 inh 123% and KCNQ1 KCNE1 spec active.
Cc1ccc(-c2nn(-c3ccc(F)cc3)cc2C(=O)N(C)CC(=O)Nc2ccc(N3CCOCC3)cc2)cc1 was read as KCNK3 block inactive, KCNQ1 pot inactive, KCNK9 block inactive, hERG rescue inactive, Kir21 block inactive and KCNQ1 inh inactive.
Screening COc1ccc(/C=C/C(=O)N2CCCc3ccccc32)c(OC)c1 returned KCNK3 block inactive, KCNQ1 pot inactive, KCNK9 block inactive, hERG rescue inactive, Kir21 block inactive and KCNQ1 inh inactive.
Screening COC(=O)C1CCCCN1C(=O)c1cc(COc2cccc3cnccc23)on1 (configuration not stated) returned KCNK3 block inactive, KCNQ1 pot inactive, KCNK9 block inactive, hERG rescue inactive, Kir21 block inactive, KCNQ1 inh 9, KCNQ1 block val 25, CHO KCNQ1 ctr inactive, KCNQ2 inh 75% and KCNQ1 KCNE1 spec inactive.
C=CCc1cc(C(=O)N2CCCCC2)ccc1O was read as KCNK3 block inactive, KCNQ1 pot inactive, KCNK9 block inactive, hERG rescue inactive, Kir21 block inactive and KCNQ1 inh inactive.
For CCOc1ccc(NC(=S)Nc2ccc3nsnc3c2)cc1 the results were KCNK3 block inactive, KCNQ1 pot inactive, KCNK9 block inactive, hERG rescue inactive, Kir21 block inactive, KCNQ1 inh 6, KCNQ1 block val 82, CHO KCNQ1 ctr inactive, KCNQ2 inh 70% and KCNQ1 KCNE1 spec 48%.
For C[C@H](NC(=O)c1nc[nH]c1C(=O)NCCCCCNC(=O)OC(C)(C)C)C(=O)OCc1ccccc1 the results were KCNK3 block inactive, KCNQ1 pot inactive, KCNK9 block inactive, hERG rescue inactive, Kir21 block inactive and KCNQ1 inh inactive.
Screening Cc1cccc(NC(=S)NNC(=O)c2csc3c2CCCC3)c1 returned KCNK3 block inactive, KCNQ1 pot inactive, KCNK9 block inactive, hERG rescue inactive, Kir21 block inactive and KCNQ1 inh inactive.
COc1cccc(CC(=O)Nc2nc(-c3cc(OC)ccc3OC)cs2)c1 was read as KCNK3 block inactive, KCNQ1 pot inactive, KCNK9 block inactive, hERG rescue inactive, Kir21 block inactive and KCNQ1 inh inactive.
`CCc1sc(C(=O)Nc2cc(S(=O)(=O)N3CCOCC3)ccc2OC)cc1C` gave KCNK3 block inactive.
For S=C(NCCSCc1ccccc1Cl)Nc1ccccc1 the results were KCNK3 block inactive, KCNQ1 pot inactive, KCNK9 block inactive, hERG rescue inactive, Kir21 block inactive, KCNQ1 inh 10, KCNQ1 block val 106, CHO KCNQ1 ctr inactive, KCNQ1 ephys val inactive, KCNQ2 inh 87% and KCNQ1 KCNE1 spec 58%.
Screening CCOC(=O)C1=C(C)N(C)C(C)=C(C(=O)OCC)C1c1ccc(C(=O)OC)cc1 returned KCNK3 block inactive, KCNQ1 pot inactive, KCNK9 block inactive, hERG rescue inactive, Kir21 block inactive, KCNQ1 inh 6, KCNQ1 block val 105.5, CHO KCNQ1 ctr 0.303, KCNQ2 inh 114.7% and KCNQ1 KCNE1 spec 151.0%.
`O=c1c2c(nc3n1CCCCC3)-c1ccccc1CC21CCCCC1` gave KCNK3 block inactive, KCNQ1 pot inactive, KCNK9 block inactive, hERG rescue inactive, Kir21 block inactive, KCNQ1 inh 7, KCNQ1 block val 104.0, CHO KCNQ1 ctr inactive, KCNQ1 ephys val inactive, KCNQ2 inh 105.7% and KCNQ1 KCNE1 spec 88.0%.
COc1cccc(C(=O)Nc2ccc(-c3nnc(-c4ccco4)o3)cc2)c1 was read as KCNK3 block inactive, KCNQ1 pot inactive, KCNK9 block inactive, hERG rescue inactive, Kir21 block inactive and KCNQ1 inh inactive.
Screening Cc1ccc(C(CCN(Cc2ccccc2)C(=O)c2ccco2)c2ccco2)cc1 (configuration not stated) returned KCNK3 block inactive, KCNQ1 pot inactive, KCNK9 block inactive, hERG rescue inactive, Kir21 block inactive and KCNQ1 inh inactive.
Screening Cc1ccc(C)c(CN2CCC(CNC(=O)Nc3ccc(F)c(Cl)c3)CC2)c1 returned KCNK3 block inactive, KCNQ1 pot inactive, KCNK9 block inactive, hERG rescue inactive, Kir21 block inactive, KCNQ1 inh 7, KCNQ1 block val 57.5, CHO KCNQ1 ctr inactive, KCNQ2 inh inactive and KCNQ1 KCNE1 spec 42.0%.
`CCCSc1nnc(NC(=O)Nc2ccc(F)cc2)s1` gave KCNK3 block inactive, KCNQ1 pot inactive, KCNK9 block inactive, hERG rescue inactive, Kir21 block inactive, KCNQ1 inh 8, KCNQ1 block val 50, CHO KCNQ1 ctr inactive, KCNQ2 inh 60% and KCNQ1 KCNE1 spec 37%.
